Experimental data of several laboratories.
Each line is one published result; the experiments were not run side by side.
HSP90B1: Endoplasmin (HSP90B1, Canis lupus familiaris, UniProt P41148)
MTOR: Serine/threonine-protein kinase mTOR (MTOR, Homo sapiens, UniProt P42345)
LYZ: Lysozyme C (LYZ, Gallus gallus, UniProt P00698)
SMARCA2 bromodomain: SWI/SNF-related matrix-associated actin-dependent regulator of chromatin subfamily A member 2, bromodomain (SMARCA2, Homo sapiens, UniProt P51531)

COC(=O)c1c(O)cc(O)c(Cl)c1CCC(=O)Nc1cccc(Cl)c1
Kd (HSP90B1; ligand displacement, FP): 6420 nM

CCC(=O)N1CCC(C(=O)N(C)CC(=O)N2CCN(c3nc(-c4cnc(N)nc4C(F)F)nc(N4CCOCC4)n3)CC2)CC1
Kd (MTOR; binding, competition with immobilised ligand): 54 nM

CC(=O)N[C@H]1[C@H](O[C@H]2[C@H](O)[C@@H](NC(C)=O)C(O)O[C@@H]2CO)O[C@H](CO)[C@@H](O[C@@H]2O[C@H](CO)[C@@H](O)[C@H](O)[C@H]2NC(C)=O)[C@@H]1O (stereo partly shown)
Kd (LYZ; binding; pH 7.4): 6200 nM

N=c1ccc2c(-c3ccc(C(=O)NCCCCCCn4cc(CCCC(=O)Nc5nc6ccc(Cl)cc6c6nc(-c7ccco7)nn56)nn4)cc3C(=O)O)c3ccc(N)c(S(=O)(=O)O)c3oc-2c1S(=O)(=O)O
Kd (Adenosine receptor A3 (ADORA3, Homo sapiens, UniProt P0DMS8); binding, flow cytometry): 5.15 nM

Cc1ncsc1-c1ccc(CNC(=O)[C@@H]2C[C@@H](O)CN2C(=O)[C@@H](NC(=O)C2(F)CC2)C(C)(C)C)c(OCCOc2ccc(CN3CCN(c4cc(-c5ccccc5O)nnc4N)CC3)cc2)c1
Kd (SMARCA2 bromodomain; binding, SPR): 1800 nM

COC(=O)c1c(O)cc(O)c(Cl)c1CCC(=O)Nc1ccc(Br)cc1
Kd (HSP90B1; ligand displacement, FP): 1500 nM

Cc1cc2nc3c(=O)[nH]c(=O)nc-3n(C[C@H](O)[C@H](O)[C@H](O)COP(=O)(O)OP(=O)(O)OC[C@H]3O[C@@H](n4cnc5c(N)ncnc54)[C@H](O)[C@@H]3O)c2cc1C
Kd (Heterogeneous nuclear ribonucleoprotein H (Homo sapiens, UniProt P31943); binding; lysate): 53 nM

COC(=O)c1c(O)cc(O)c(Cl)c1CCC(=O)Nc1ccccc1
Kd (HSP90B1; ligand displacement, FP): 20500 nM

C=CC(=O)N1CCC(C(=O)NCC(=O)N2CCN(c3nc(-c4cnc(N)nc4C(F)F)nc(N4CCOCC4)n3)CC2)CC1
Kd (MTOR; binding, competition with immobilised ligand): 32 nM

CCN(CC)CCCC(C)Nc1c2ccc(Cl)cc2nc2ccc(OC)cc12 (stereo not shown)
Kd (LYZ; binding, fluorescence): 4700 nM

c1cncc(-c2cccc(Nc3nccc(NC4CCCCC4)n3)c2)c1
Kd (Non-receptor tyrosine-protein kinase TYK2, JH1 (TYK2, Homo sapiens, UniProt P29597); binding, competition with immobilised ligand): 350 nM

COC(=O)c1c(O)cc(O)c(Cl)c1CCC(=O)Nc1nncs1
Kd (HSP90B1; ligand displacement, FP): 1540 nM

NC(=O)c1ccc(-c2nc(-c3ccc4c(c3)OCO4)c(-c3ccccn3)[nH]2)cc1
Kd (Epidermal growth factor receptor (EGFR, Homo sapiens, UniProt P00533); binding): > 10000 nM

Cc1ncsc1-c1ccc(CNC(=O)[C@@H]2C[C@H](O)CN2C(=O)[C@@H](NC(=O)C2(F)CC2)C(C)(C)C)c(OCCc2ccc(CN3CCN(c4cc(-c5ccccc5O)nnc4N)CC3)cc2)c1
Kd (SMARCA2 bromodomain; binding, SPR): 1200 nM

Cc1nc(NC(=O)N2CCC[C@H]2C(N)=O)sc1-c1ccnc(C(C)(C)C(F)(F)F)c1
Kd (MTOR; binding, competition with immobilised ligand): 645 nM

CCCN1CCN(c2ccc(-c3cncc(Cl)c3N3CCC4(CCNC4=O)CC3)cc2)CC1
Kd (Protein kinase C delta type (PRKCD, Homo sapiens, UniProt Q05655); cell-free assay; lysate): 3470 nM
